We go through 2 molecules from ChEMBL document CHEMBL5365542, “Difluoromethyl-1,3,4-oxadiazoles Are Selective, Mechanism-Based, and Essentially Irreversible Inhibitors of Histone Deacetylase 6” (J Med Chem, 2023).

Assay [1] relates to T1, Histone deacetylase 6 (Danio rerio), F8W4B7 [H574A].
T1 sequence (whole entry): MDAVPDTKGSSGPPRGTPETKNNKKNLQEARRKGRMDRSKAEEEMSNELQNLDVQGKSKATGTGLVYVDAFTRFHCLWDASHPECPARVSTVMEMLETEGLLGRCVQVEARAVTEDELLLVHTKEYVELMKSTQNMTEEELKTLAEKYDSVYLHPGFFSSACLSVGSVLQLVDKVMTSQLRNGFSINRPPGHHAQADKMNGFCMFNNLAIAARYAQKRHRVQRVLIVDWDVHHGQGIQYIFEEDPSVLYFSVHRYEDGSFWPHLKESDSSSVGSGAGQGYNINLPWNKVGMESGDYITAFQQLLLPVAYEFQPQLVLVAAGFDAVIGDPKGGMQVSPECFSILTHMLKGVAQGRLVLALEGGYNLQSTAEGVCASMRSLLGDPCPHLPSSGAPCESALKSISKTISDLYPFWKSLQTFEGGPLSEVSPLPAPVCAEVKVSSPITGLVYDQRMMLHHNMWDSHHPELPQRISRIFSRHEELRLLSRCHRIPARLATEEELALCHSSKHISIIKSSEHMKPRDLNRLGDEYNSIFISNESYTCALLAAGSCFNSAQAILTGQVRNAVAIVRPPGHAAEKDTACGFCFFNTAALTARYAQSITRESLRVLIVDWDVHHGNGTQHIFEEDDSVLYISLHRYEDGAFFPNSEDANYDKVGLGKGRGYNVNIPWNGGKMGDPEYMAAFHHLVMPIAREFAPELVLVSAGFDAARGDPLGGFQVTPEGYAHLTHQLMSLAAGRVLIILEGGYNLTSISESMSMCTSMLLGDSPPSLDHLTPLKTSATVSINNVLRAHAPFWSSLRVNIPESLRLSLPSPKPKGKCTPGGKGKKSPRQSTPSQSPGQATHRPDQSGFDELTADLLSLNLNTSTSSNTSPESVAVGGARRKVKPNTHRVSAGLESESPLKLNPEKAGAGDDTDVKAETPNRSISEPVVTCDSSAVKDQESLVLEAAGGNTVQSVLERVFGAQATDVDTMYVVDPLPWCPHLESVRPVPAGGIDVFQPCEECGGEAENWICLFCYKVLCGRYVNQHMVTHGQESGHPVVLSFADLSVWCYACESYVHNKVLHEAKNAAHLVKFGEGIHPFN
Nature of the assay: Irreversible inhibition of Danio rerio HDAC6 H574A mutant catalytic domain 2 assessed as enzyme catalysed ring opening by measuring reduction in 2-(Benzylamino)pyrimidine-5-carbohydrazide formation at 100 uM incubated overnight by LC-MS analysis. The method, boiled down:
(§1)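 Zebrafish HDAC6 CD2 mutants were made by site-directed mutagenesis and expressed in BL21(DE3). Enzyme at 50 μM was incubated overnight with 100 μM inhibitor in 50 mM HEPES pH 7.5, 100 mM KCl, 1 mM TCEP, 5% glycerol; an enzyme-free control was included. Protein was methanol-precipitated and filtered, and products were analysed by C18 UPLC-MS with a 2-min gradient.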

Assay [2] deals with T2, Histone deacetylase 6 (Danio rerio), F8W4B7 [H573A].
T2 sequence (whole entry): T1 sequence (whole entry) with H573A, A574H
Nature of the assay: Irreversible inhibition of Danio rerio HDAC6 H573A mutant catalytic domain 2 assessed as enzyme catalysed ring opening by measuring reduction in 2-(Benzylamino)-N'-(2,2-difluoroacetyl)pyrimidine-5-carbohydrazide formation at 100 uM incubated overnight by LC-MS analysis. The procedure, abridged: as §1

Molecules are shown by their SMILES. Numbering of substitutions follows the chain as printed. Activity calls are given as the source filed them. No cut-off for these calls is given here.

As to `FC(F)c1nnc(-c2cnc(NCc3ccccc3)nc2)o1`, the inhibition result in assay [1] and in assay [2] was “Active” throughout.

`FC(F)(F)c1nnc(-c2cnc(NCc3ccccc3)nc2)o1`: the inhibition result in assay [1] and in assay [2] was “Active” each time.
